Measurements taken from ChEMBL document CHEMBL1129348, “Effects of modifications of residues in position 3 of dynorphin A(1-11)-NH2 on kappa receptor selectivity and potency” (J Med Chem, 1996).

Assays:
[1] = biological target: Kappa-type opioid receptor (Cavia porcellus, UniProt P41144); assay: Inhibition of binding [3H][…] at Opioid receptor kappa 1 of guinea pig brain membrane (GPB) homogenates.
In short: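 Whole-brain membranes from adult male guinea pigs (200–400 g) were used. Mean ± SEM of three or more independent measurements.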

[2] = biological target: Mu-type opioid receptor (Cavia porcellus, UniProt P97266); assay: Inhibition of binding [3H]DAMGO at Opioid receptor mu 1 of guinea pig brain membrane (GPB) homogenates.
In short: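 Membranes from whole brains of adult male guinea pigs (200–400 g). Displacement of [3H]DAMGO at 1.0 nM for mu sites, with 180 min incubation. Values come from at least three independent measurements and are given as mean ± SEM.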

[3] = Ratio between IC50 of GPI and GPB; format: functional
[4] = tested on: Opioid receptors mu & kappa (Cavia porcellus); assay: Selectivity ratio between mu and kappa opioid receptor from guinea pig brain homogenate
[5] = tested on: Opioid receptors delta & kappa (Cavia porcellus); assay: Selectivity ratio between delta and kappa opioid receptor from guinea pig brain homogenate
[6] = organism: Cavia porcellus; assay: Evaluated for its ability to inhibit the electrically evoked contraction of the guinea pig ileum(GPI).; format: functional
In short: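 Strips of guinea pig ileum longitudinal muscle–myenteric plexus were electrically stimulated and inhibition of contraction was recorded. IC50 and its standard error came from fitting mean data to the Hill equation by nonlinear least squares. Selected analogues were retested with 1000 nM CTAP as mu antagonist to look for a shift.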

[7] = organism: Cavia porcellus; assay: Ability to inhibit the electrically evoked contraction of the guinea pig ileum(GPI).at concentration of 30 uM; format: functional
[8] = biological target: Delta-type opioid receptor (Mus musculus) (UniProt P32300); assay: Agonistic activity towards Opioid receptor delta 1 was determined by evaluating the inhibitory activity towards electrically stimulated mouse vas deferens; conditions: concentration not given here
[9] = organism: Cavia porcellus; assay: Compound was evaluated for its ability to inhibit the electrically evoked contraction of the guinea pig ileum(GPI).at concentration of 60 uM; format: functional
[10] = organism: Cavia porcellus; assay: Ability to inhibit the electrically evoked contraction of the guinea pig ileum(GPI)at concentration of 30 uM; format: functional
[11] = organism: Cavia porcellus; assay: Ability to inhibit the electrically evoked contraction of the guinea pig ileum(GPI).at concentration of 60 uM; format: functional

Kappa-type opioid receptor, sequence (P41144 whole entry): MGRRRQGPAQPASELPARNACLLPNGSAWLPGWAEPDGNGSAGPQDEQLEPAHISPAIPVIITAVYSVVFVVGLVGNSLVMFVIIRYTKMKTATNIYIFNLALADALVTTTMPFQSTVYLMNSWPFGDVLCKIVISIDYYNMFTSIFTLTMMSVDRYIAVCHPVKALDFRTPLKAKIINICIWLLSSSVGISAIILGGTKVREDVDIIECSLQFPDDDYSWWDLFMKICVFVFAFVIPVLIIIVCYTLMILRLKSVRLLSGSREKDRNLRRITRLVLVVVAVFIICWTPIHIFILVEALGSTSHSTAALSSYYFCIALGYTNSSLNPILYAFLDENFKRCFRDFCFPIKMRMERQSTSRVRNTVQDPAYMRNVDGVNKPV
Mu-type opioid receptor, sequence (P97266 whole entry): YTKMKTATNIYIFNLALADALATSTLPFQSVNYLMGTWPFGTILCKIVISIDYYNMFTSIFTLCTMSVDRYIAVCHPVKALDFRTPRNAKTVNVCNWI
Delta-type opioid receptor (Mus musculus), sequence (P32300 whole entry, looked up): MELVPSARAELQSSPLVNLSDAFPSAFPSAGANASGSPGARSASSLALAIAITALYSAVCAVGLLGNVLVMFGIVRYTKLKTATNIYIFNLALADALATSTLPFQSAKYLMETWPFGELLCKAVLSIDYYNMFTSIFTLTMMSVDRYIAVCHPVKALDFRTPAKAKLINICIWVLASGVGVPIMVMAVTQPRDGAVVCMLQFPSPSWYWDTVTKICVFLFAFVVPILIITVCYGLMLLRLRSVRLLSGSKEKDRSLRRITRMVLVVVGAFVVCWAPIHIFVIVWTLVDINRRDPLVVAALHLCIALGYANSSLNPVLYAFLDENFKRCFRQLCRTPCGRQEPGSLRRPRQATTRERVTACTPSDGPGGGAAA

CC[C@H](C)[C@H](NC(=O)[C@H](CCCNC(=N)N)NC(=O)[C@H](CCCNC(=N)N)NC(=O)[C@H](CC(C)C)NC(=O)[C@H](Cc1ccccc1)NC(=O)[C@@H](CCC(=O)O)NC(=O)CNC(=O)[C@@H](N)Cc1ccc(O)cc1)C(=O)N[C@@H](CCCNC(=N)N)C(=O)N1CCC[C@H]1C(=O)N[C@@H](CCCCN)C(N)=O
IC50 [1]: 1100 nM | IC50 [2]: 2500 nM

CC[C@H](C)[C@H](NC(=O)[C@H](CCCN=C(N)N)NC(=O)[C@H](CCCN=C(N)N)NC(=O)[C@H](CC(C)C)NC(=O)[C@H](Cc1ccccc1)NC(=O)[C@@H](CCCN=C(N)N)NC(=O)CNC(=O)[C@@H](N)Cc1ccc(O)cc1)C(=O)N[C@@H](CCCN=C(N)N)C(=O)N1CCC[C@H]1C(=O)N[C@@H](CCCCN)C(N)=O
Ratio [3]: > 260 | Ratio [4]: 22 | Ratio [5]: > 260

CC[C@H](C)[C@H](NC(=O)[C@H](CCCN=C(N)N)NC(=O)[C@H](CCCN=C(N)N)NC(=O)[C@H](CC(C)C)NC(=O)[C@H](Cc1ccccc1)NC(=O)CNC(=O)CNC(=O)[C@@H](N)Cc1ccc(O)cc1)C(=O)N[C@@H](CCCN=C(N)N)C(=O)N1CCC[C@H]1C(=O)N[C@@H](CCCCN)C(N)=O
IC50 [6]: 1 nM

CC[C@H](C)[C@H](NC(=O)[C@H](CCCN=C(N)N)NC(=O)[C@H](CCCN=C(N)N)NC(=O)[C@H](CC(C)C)NC(=O)[C@H](Cc1ccccc1)NC(=O)[C@@H](NC(=O)CNC(=O)[C@@H](N)Cc1ccc(O)cc1)[C@@H](C)c1c(C)cccc1C)C(=O)N[C@@H](CCCN=C(N)N)C(=O)N1CCC[C@H]1C(=O)N[C@@H](CCCCN)C(N)=O
IC50 [6]: 40800 nM | IC50 [1]: 113 nM | IC50 [2]: 2800 nM | Ratio [3]: 360

CC[C@H](C)[C@H](NC(=O)[C@H](CCCN=C(N)N)NC(=O)[C@H](CCCN=C(N)N)NC(=O)[C@H](CC(C)C)NC(=O)[C@H](Cc1ccccc1)NC(=O)[C@H](CCCCN)NC(=O)CNC(=O)[C@@H](N)Cc1ccc(O)cc1)C(=O)N[C@@H](CCCN=C(N)N)C(=O)N1CCC[C@H]1C(=O)N[C@@H](CCCCN)C(N)=O
inhibition at 30 µM [7]: 15.6% | IC50 [1]: 240 nM | IC50 [2]: 7400 nM | Ratio [3]: > 120 | Ratio [4]: 31 | Ratio [5]: > 330 | inhibition [8]: 30%

CC[C@H](C)[C@H](NC(=O)CNC(=O)[C@@H](N)Cc1ccc(O)cc1)C(=O)N[C@@H](Cc1ccccc1)C(=O)N[C@@H](CC(C)C)C(=O)N[C@@H](CCCN=C(N)N)C(=O)N[C@@H](CCCN=C(N)N)C(=O)N[C@H](C(=O)N[C@@H](CCCN=C(N)N)C(=O)N1CCC[C@H]1C(=O)N[C@@H](CCCCN)C(N)=O)[C@@H](C)CC
IC50 [6]: 460 nM | IC50 [1]: 40 nM | IC50 [2]: 860 nM | Ratio [3]: 12 | Ratio [4]: 22

CC[C@H](C)[C@H](NC(=O)[C@H](CCCN=C(N)N)NC(=O)[C@H](CCCN=C(N)N)NC(=O)[C@H](CC(C)C)NC(=O)[C@H](Cc1ccccc1)NC(=O)[C@H](NC(=O)CNC(=O)[C@@H](N)Cc1ccc(O)cc1)[C@@H](C)c1ccccc1)C(=O)N[C@@H](CCCN=C(N)N)C(=O)N1CCC[C@H]1C(=O)N[C@@H](CCCCN)C(N)=O
IC50 [6]: 2800 nM | IC50 [1]: 6 nM | IC50 [2]: 112 nM | Ratio [3]: 467 | Ratio [4]: 20 | Ratio [5]: 112

CC[C@@H](C)[C@@H](NC(=O)CNC(=O)[C@@H](N)Cc1ccc(O)cc1)C(=O)N[C@@H](Cc1ccccc1)C(=O)N[C@@H](CC(C)C)C(=O)N[C@@H](CCCN=C(N)N)C(=O)N[C@@H](CCCN=C(N)N)C(=O)N[C@H](C(=O)N[C@@H](CCCN=C(N)N)C(=O)N1CCC[C@H]1C(=O)N[C@@H](CCCCN)C(N)=O)[C@@H](C)CC
Inhibition [9]: 5.7% | IC50 [1]: 55 nM | IC50 [2]: 1030 nM | Ratio [3]: > 1100 | Ratio [4]: 19 | Ratio [5]: 260

CC[C@H](C)[C@H](NC(=O)[C@H](CCCNC(=N)N)NC(=O)[C@H](CCCNC(=N)N)NC(=O)[C@H](CC(C)C)NC(=O)[C@H](Cc1ccccc1)NC(=O)[C@@H](CCCCN)NC(=O)CNC(=O)[C@@H](N)Cc1ccc(O)cc1)C(=O)N[C@@H](CCCNC(=N)N)C(=O)N1CCC[C@H]1C(=O)N[C@@H](CCCCN)C(N)=O
IC50 [1]: 380 nM | IC50 [2]: 1900 nM

CC[C@H](C)[C@H](NC(=O)[C@H](CCCN=C(N)N)NC(=O)[C@H](CCCN=C(N)N)NC(=O)[C@H](CC(C)C)NC(=O)[C@H](Cc1ccccc1)NC(=O)[C@H](Cc1ccccc1)NC(=O)CNC(=O)[C@@H](N)Cc1ccc(O)cc1)C(=O)N[C@@H](CCCN=C(N)N)C(=O)N1CCC[C@H]1C(=O)N[C@@H](CCCCN)C(N)=O
IC50 [6]: 1.1 nM | IC50 [1]: 0.89 nM | IC50 [2]: 27.1 nM | Ratio [3]: 1.2 | Ratio [4]: 30 | Ratio [5]: 315

CC[C@H](C)[C@H](NC(=O)[C@H](CCCN=C(N)N)NC(=O)[C@H](CCCN=C(N)N)NC(=O)[C@H](CC(C)C)NC(=O)[C@H](Cc1ccccc1)NC(=O)[C@H](CCC(=O)O)NC(=O)CNC(=O)[C@@H](N)Cc1ccc(O)cc1)C(=O)N[C@@H](CCCN=C(N)N)C(=O)N1CCC[C@H]1C(=O)N[C@@H](CCCCN)C(N)=O
inhibition at 30 µM [10]: 48% | IC50 [1]: 150 nM | IC50 [2]: 6600 nM | Ratio [3]: > 200 | Ratio [4]: 44 | Ratio [5]: 20

CC[C@H](C)[C@H](NC(=O)[C@H](CCCN=C(N)N)NC(=O)[C@H](CCCN=C(N)N)NC(=O)[C@H](CC(C)C)NC(=O)[C@H](Cc1ccccc1)NC(=O)[C@@H](CCC(=O)O)NC(=O)CNC(=O)[C@@H](N)Cc1ccc(O)cc1)C(=O)N[C@@H](CCCN=C(N)N)C(=O)N1CCC[C@H]1C(=O)N[C@@H](CCCCN)C(N)=O
IC50 [6]: 5700 nM | Ratio [3]: 5 | Ratio [4]: 2.3 | Ratio [5]: 12

CC[C@H](C)[C@H](NC(=O)[C@H](CCCN=C(N)N)NC(=O)[C@H](CCCN=C(N)N)NC(=O)[C@H](CC(C)C)NC(=O)[C@H](Cc1ccccc1)NC(=O)[C@@H](NC(=O)CNC(=O)[C@@H](N)Cc1ccc(O)cc1)[C@@H](C)c1ccccc1)C(=O)N[C@@H](CCCN=C(N)N)C(=O)N1CCC[C@H]1C(=O)N[C@@H](CCCCN)C(N)=O
IC50 [6]: 2190 nM | IC50 [1]: 121 nM | IC50 [2]: 1350 nM | Ratio [3]: 18 | Ratio [4]: 11 | Ratio [5]: 13

CC[C@H](C)[C@H](NC(=O)[C@H](CCCN=C(N)N)NC(=O)[C@H](CCCN=C(N)N)NC(=O)[C@H](CC(C)C)NC(=O)[C@H](Cc1ccccc1)NC(=O)[C@@H](CCCCN)NC(=O)CNC(=O)[C@@H](N)Cc1ccc(O)cc1)C(=O)N[C@@H](CCCN=C(N)N)C(=O)N1CCC[C@H]1C(=O)N[C@@H](CCCCN)C(N)=O
IC50 [6]: 21000 nM | Ratio [3]: 55 | Ratio [4]: 5 | Ratio [5]: 42

CC[C@H](C)[C@H](NC(=O)[C@H](CCCN=C(N)N)NC(=O)[C@H](CCCN=C(N)N)NC(=O)[C@H](CC(C)C)NC(=O)[C@H](Cc1ccccc1)NC(=O)[C@@H](Cc1ccc(O)cc1)NC(=O)CNC(=O)[C@@H](N)Cc1ccc(O)cc1)C(=O)N[C@@H](CCCN=C(N)N)C(=O)N1CCC[C@H]1C(=O)N[C@@H](CCCCN)C(N)=O
inhibition at 60 µM [11]: 41.7% | IC50 [1]: 23.1 nM | IC50 [2]: 650 nM | Ratio [3]: > 2600

CC[C@H](C)[C@H](NC(=O)[C@H](CCCN=C(N)N)NC(=O)[C@H](CCCN=C(N)N)NC(=O)[C@H](CC(C)C)NC(=O)[C@H](Cc1ccccc1)NC(=O)[C@@H](Cc1ccccc1)NC(=O)CNC(=O)[C@@H](N)Cc1ccc(O)cc1)C(=O)N[C@@H](CCCN=C(N)N)C(=O)N1CCC[C@H]1C(=O)N[C@@H](CCCCN)C(N)=O
IC50 [6]: 370 nM | IC50 [1]: 5.9 nM | IC50 [2]: 86 nM | Ratio [3]: 62 | Ratio [4]: 15 | Ratio [5]: 125

CC[C@H](C)[C@H](NC(=O)[C@H](CCCN=C(N)N)NC(=O)[C@H](CCCN=C(N)N)NC(=O)[C@H](CC(C)C)NC(=O)[C@H](Cc1ccccc1)NC(=O)[C@H](Cc1ccc(O)cc1)NC(=O)CNC(=O)[C@@H](N)Cc1ccc(O)cc1)C(=O)N[C@@H](CCCN=C(N)N)C(=O)N1CCC[C@H]1C(=O)N[C@@H](CCCCN)C(N)=O
IC50 [6]: 220 nM | IC50 [1]: 8.9 nM | IC50 [2]: 290 nM | Ratio [3]: 25
